# Laboratory results from ChEMBL document CHEMBL2086252, “Syntheses and evaluation of anticonvulsant activity of novel branched alkyl carbamates” (J Med Chem, 2012).
# Calls of active or inactive are those of the source. The rule behind the calls is not given here.
# Assays:
# Mus musculus [1] = assay: Neurotoxicity in albino CF1 mouse assessed as minimal motor impairment at 300 mg/kg, ip after 4 hrs by rotarod test; assay type: toxicity, organism-based; set-up: dose 300 mg/kg, route intraperitoneal; details: in vivo
# How it was run: (§1)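 Mice dosed ip at 30, 100 or 300 mg/kg, then tested 0.5 h and 4 h after administration in the MES or scMet test. Protection was recorded as animals protected over animals tested. Neurotoxicity was recorded as motor impairment or sedation, as animals affected over animals tested.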
# Mus musculus [2] = assay: Anticonvulsant activity in albino CF1 mouse assessed as protection against subcutaneous metrazol-induced seizures at 100 mg/kg, ip after 0.5 hrs; assay type: functional, organism-based; set-up: dose 100 mg/kg; how it was run: as §1
# Rattus norvegicus [3] = assay: Neurotoxicity in pilocarpine-induced status epilepticus Sprague-Dawley albino rat model assessed as minimal motor impairment at 30 mg/kg, ip after 0.25 hr by rotarod test; assay type: toxicity, organism-based; set-up: dose 30 mg/kg, route intraperitoneal; details: in vivo
# How it was run: (§2)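 Rat pilocarpine status epilepticus model: test carbamate given at 0 or 30 min after the first observed Racine stage 3 motor seizure, which marks SE onset. Neurotoxicity was scored within the same model.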
# Rattus norvegicus [4] = assay: Neurotoxicity in pilocarpine-induced status epilepticus Sprague-Dawley albino rat model assessed as minimal motor impairment at 300 mg/kg, ip after 2 hrs by rotarod test; assay type: toxicity, organism-based; set-up: dose 300 mg/kg, route intraperitoneal; details: in vivo; how it was run: as §2
# Rattus norvegicus [5] = assay: Neurotoxicity in pilocarpine-induced status epilepticus Sprague-Dawley albino rat model assessed as minimal motor impairment at 100 mg/kg, ip after 0.5 hrs by rotarod test; assay type: toxicity, organism-based; set-up: dose 100 mg/kg, route intraperitoneal; details: in vivo
# Mus musculus [6] = assay: Anticonvulsant activity in albino CF1 mouse assessed as protection against subcutaneous metrazol-induced seizures at 30 mg/kg, ip after 0.5 hrs; assay type: functional, organism-based; set-up: dose 30 mg/kg; how it was run: as §1
# Rattus norvegicus [7] = assay: Neurotoxicity in pilocarpine-induced status epilepticus Sprague-Dawley albino rat model assessed as minimal motor impairment at 100 mg/kg, ip after 2 hrs by rotarod test; assay type: toxicity, organism-based; set-up: dose 100 mg/kg, route intraperitoneal; details: in vivo
# Rattus norvegicus [8] = assay: Neurotoxicity in pilocarpine-induced status epilepticus Sprague-Dawley albino rat model assessed as minimal motor impairment at 300 mg/kg, ip after 0.25 hr by rotarod test; assay type: toxicity, organism-based; set-up: dose 300 mg/kg, route intraperitoneal; details: in vivo; how it was run: as §2
# Rattus norvegicus [9] = assay: Neurotoxicity in pilocarpine-induced status epilepticus Sprague-Dawley albino rat model assessed as minimal motor impairment at 100 mg/kg, ip after 4 hrs by rotarod test; assay type: toxicity, organism-based; set-up: dose 100 mg/kg, route intraperitoneal; details: in vivo
# Mus musculus [10] = assay: Neurotoxicity in albino CF1 mouse assessed as minimal motor impairment at 30 mg/kg, ip after 4 hrs by rotarod test; assay type: toxicity, organism-based; set-up: dose 30 mg/kg, route intraperitoneal; details: in vivo; how it was run: as §1
# Mus musculus [11] = assay: Anticonvulsant activity in albino CF1 mouse assessed as protection against maximal electroshock-induced seizures at 100 mg/kg, ip after 4 hrs; assay type: functional, organism-based; set-up: dose 100 mg/kg; how it was run: as §1
# Mus musculus [12] = assay: Neurotoxicity in albino CF1 mouse assessed as minimal motor impairment at 300 mg/kg, ip after 0.5 hrs by rotarod test; assay type: toxicity, organism-based; set-up: dose 300 mg/kg, route intraperitoneal; details: in vivo; how it was run: as §1
# Mus musculus [13] = assay: Neurotoxicity in albino CF1 mouse assessed as minimal motor impairment at 100 mg/kg, ip after 4 hrs by rotarod test; assay type: toxicity, organism-based; set-up: dose 100 mg/kg, route intraperitoneal; details: in vivo; how it was run: as §1
# Rattus norvegicus [14] = assay: Neurotoxicity in pilocarpine-induced status epilepticus Sprague-Dawley albino rat model assessed as minimal motor impairment at 300 mg/kg, ip after 1 hr by rotarod test; assay type: toxicity, organism-based; set-up: dose 300 mg/kg, route intraperitoneal; details: in vivo; how it was run: as §2
# Mus musculus [15] = assay: Anticonvulsant activity in albino CF1 mouse assessed as protection against subcutaneous metrazol-induced seizures at 100 mg/kg, ip after 4 hrs; assay type: functional, organism-based; set-up: dose 100 mg/kg; how it was run: as §1
# Mus musculus [16] = assay: Anticonvulsant activity in albino CF1 mouse assessed as protection against maximal electroshock-induced seizures at 30 mg/kg, ip after 4 hrs; assay type: functional, organism-based; set-up: dose 30 mg/kg; how it was run: as §1
# Mus musculus [17] = assay: Anticonvulsant activity in albino CF1 mouse assessed as protection against subcutaneous metrazol-induced seizures at 30 mg/kg, ip after 4 hrs; assay type: functional, organism-based; set-up: dose 30 mg/kg; how it was run: as §1
# Rattus norvegicus [18] = assay: Neurotoxicity in pilocarpine-induced status epilepticus Sprague-Dawley albino rat model assessed as minimal motor impairment at 30 mg/kg, ip after 1 hr by rotarod test; assay type: toxicity, organism-based; set-up: dose 30 mg/kg, route intraperitoneal; details: in vivo; how it was run: as §2
# Mus musculus [19] = assay: Anticonvulsant activity in albino CF1 mouse assessed as protection against subcutaneous metrazol-induced seizures at 300 mg/kg, ip after 0.5 hrs; assay type: functional, organism-based; set-up: dose 300 mg/kg; how it was run: as §1
# Mus musculus [20] = assay: Anticonvulsant activity in albino CF1 mouse assessed as protection against subcutaneous metrazol-induced seizures at 300 mg/kg, ip after 4 hrs; assay type: functional, organism-based; set-up: dose 300 mg/kg; how it was run: as §1
# Mus musculus [21] = assay: Anticonvulsant activity in albino CF1 mouse assessed as protection against maximal electroshock-induced seizures at 300 mg/kg, ip after 4 hrs; assay type: functional, organism-based; set-up: dose 300 mg/kg; how it was run: as §1
# Mus musculus [22] = assay: Neurotoxicity in albino CF1 mouse assessed as minimal motor impairment at 100 mg/kg, ip after 0.5 hrs by rotarod test; assay type: toxicity, organism-based; set-up: dose 100 mg/kg, route intraperitoneal; details: in vivo; how it was run: as §1
# Rattus norvegicus [23] = assay: Neurotoxicity in pilocarpine-induced status epilepticus Sprague-Dawley albino rat model assessed as minimal motor impairment at 100 mg/kg, ip after 0.25 hr by rotarod test; assay type: toxicity, organism-based; set-up: dose 100 mg/kg, route intraperitoneal; details: in vivo
# Rattus norvegicus [24] = assay: Anticonvulsant activity in Sprague-Dawley albino rat assessed as protection against maximal electroshock-induced seizures at 30 mg/kg, po after 4 hrs; assay type: functional, organism-based; set-up: dose 30 mg/kg
# How it was run: (§3)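 Rats dosed orally. Anti-MES protection was scored as animals protected over animals tested at each time after dosing. Neurotoxicity was scored as motor impairment or sedation, as animals affected over animals tested.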
# Rattus norvegicus [25] = assay: Neurotoxicity in pilocarpine-induced status epilepticus Sprague-Dawley albino rat model assessed as minimal motor impairment at 30 mg/kg, ip after 0.5 hrs by rotarod test; assay type: toxicity, organism-based; set-up: dose 30 mg/kg, route intraperitoneal; details: in vivo; how it was run: as §2
# Rattus norvegicus [26] = assay: Neurotoxicity in Sprague-Dawley albino rat assessed as minimal motor impairment at 30 mg/kg, po by rotarod test; assay type: toxicity, organism-based; set-up: dose 30 mg/kg, route oral; details: in vivo; how it was run: as §3
# Rattus norvegicus [27] = assay: Anticonvulsant activity in Sprague-Dawley albino rat assessed as protection against maximal electroshock-induced seizures at 30 mg/kg, po after 1 hr; assay type: functional, organism-based; set-up: dose 30 mg/kg; how it was run: as §3
# Mus musculus [28] = assay: Anticonvulsant activity in albino CF1 mouse assessed as protection against maximal electroshock-induced seizures at 30 mg/kg, ip after 0.5 hrs; assay type: functional, organism-based; set-up: dose 30 mg/kg; how it was run: as §1
# Rattus norvegicus [29] = assay: Neurotoxicity in pilocarpine-induced status epilepticus Sprague-Dawley albino rat model assessed as minimal motor impairment at 30 mg/kg, ip after 2 hrs by rotarod test; assay type: toxicity, organism-based; set-up: dose 30 mg/kg, route intraperitoneal; details: in vivo; how it was run: as §2
# Rattus norvegicus [30] = assay: Neurotoxicity in pilocarpine-induced status epilepticus Sprague-Dawley albino rat model assessed as minimal motor impairment at 300 mg/kg, ip after 4 hrs by rotarod test; assay type: toxicity, organism-based; set-up: dose 300 mg/kg, route intraperitoneal; details: in vivo; how it was run: as §2
# Mus musculus [31] = assay: Anticonvulsant activity in albino CF1 mouse assessed as protection against maximal electroshock-induced seizures at 300 mg/kg, ip after 0.5 hrs; assay type: functional, organism-based; set-up: dose 300 mg/kg; how it was run: as §1
# Mus musculus [32] = assay: Neurotoxicity in albino CF1 mouse assessed as minimal motor impairment at 30 mg/kg, ip after 0.5 hrs by rotarod test; assay type: toxicity, organism-based; set-up: dose 30 mg/kg, route intraperitoneal; details: in vivo; how it was run: as §1
# Rattus norvegicus [33] = assay: Neurotoxicity in pilocarpine-induced status epilepticus Sprague-Dawley albino rat model assessed as minimal motor impairment at 30 mg/kg, ip after 4 hrs by rotarod test; assay type: toxicity, organism-based; set-up: dose 30 mg/kg, route intraperitoneal; details: in vivo; how it was run: as §2
# Rattus norvegicus [34] = assay: Neurotoxicity in pilocarpine-induced status epilepticus Sprague-Dawley albino rat model assessed as minimal motor impairment at 300 mg/kg, ip after 0.5 hrs by rotarod test; assay type: toxicity, organism-based; set-up: dose 300 mg/kg, route intraperitoneal; details: in vivo; how it was run: as §2
# Rattus norvegicus [35] = assay: Anticonvulsant activity in Sprague-Dawley albino rat assessed as protection against maximal electroshock-induced seizures at 30 mg/kg, po after 2 hrs; assay type: functional, organism-based; set-up: dose 30 mg/kg; how it was run: as §3
# Rattus norvegicus [36] = assay: Anticonvulsant activity in Sprague-Dawley albino rat assessed as protection against maximal electroshock-induced seizures at 30 mg/kg, po after 30 mins; assay type: functional, organism-based; set-up: dose 30 mg/kg; how it was run: as §3
# Rattus norvegicus [37] = assay: Anticonvulsant activity in Sprague-Dawley albino rat assessed as protection against maximal electroshock-induced seizures at 30 mg/kg, po after 15 mins; assay type: functional, organism-based; set-up: dose 30 mg/kg; how it was run: as §3
SMILES,Activity (Mus musculus [1]),Activity (Mus musculus [2]),Activity (Rattus norvegicus [3]),Activity (Rattus norvegicus [4]),Activity (Rattus norvegicus [5]),Activity (Mus musculus [6]),Activity (Rattus norvegicus [7]),Activity (Rattus norvegicus [8]),Activity (Rattus norvegicus [9]),Activity (Mus musculus [10]),Activity (Mus musculus [11]),Activity (Mus musculus [13]),Activity (Rattus norvegicus [14]),Activity (Mus musculus [15]),Activity (Mus musculus [16]),Activity (Mus musculus [17]),Activity (Rattus norvegicus [18]),Activity (Mus musculus [19]),Activity (Mus musculus [20]),Activity (Mus musculus [21]),other results
CC(COC(N)=O)CC(C)(C)C (racemic),Non-toxic,inactive,Non-toxic,Toxic,Toxic,inactive,Non-toxic,Toxic,Non-toxic,Non-toxic,inactive,Non-toxic,Toxic,inactive,inactive,inactive,Non-toxic,Active,inactive,Active,Activity (Mus musculus [12]): Toxic; Activity (Mus musculus [22]): Non-toxic; Activity (Rattus norvegicus [23]): Toxic; Activity (Rattus norvegicus [24]): inactive; Activity (Rattus norvegicus [25]): Non-toxic; Activity (Rattus norvegicus [26]): Non-toxic; Activity (Rattus norvegicus [27]): inactive; Activity (Mus musculus [28]): inactive; Activity (Rattus norvegicus [29]): Non-toxic; Activity (Rattus norvegicus [30]): Non-toxic; Activity (Mus musculus [31]): Active; Activity (Mus musculus [32]): Non-toxic; Activity (Rattus norvegicus [33]): Non-toxic; Activity (Rattus norvegicus [34]): Toxic; Activity (Rattus norvegicus [35]): inactive
CCCC(COC(N)=O)C(C)CC (racemic),Non-toxic,inactive,Toxic,Non-toxic,Toxic,inactive,Non-toxic,Non-toxic,Non-toxic,Non-toxic,inactive,Non-toxic,Non-toxic,inactive,inactive,inactive,Toxic,Active,inactive,Active,Activity (Rattus norvegicus [36]): inactive; Activity (Rattus norvegicus [23]): Toxic; Activity (Rattus norvegicus [24]): inactive; Activity (Rattus norvegicus [25]): Toxic; Activity (Rattus norvegicus [26]): Non-toxic; Activity (Rattus norvegicus [27]): inactive; Activity (Mus musculus [28]): inactive; Activity (Rattus norvegicus [29]): Toxic; Activity (Rattus norvegicus [30]): Non-toxic; Activity (Mus musculus [31]): Active; Activity (Mus musculus [32]): Non-toxic; Activity (Rattus norvegicus [33]): Toxic; Activity (Rattus norvegicus [37]): inactive; Activity (Rattus norvegicus [34]): Non-toxic; Activity (Rattus norvegicus [35]): inactive
